The target of series [1] is Beta-1 adrenergic receptor (Homo sapiens, UniProt P08588). Put plainly: Intrinsic activity at human beta1-adrenergic receptor expressed in CHO cells assessed as increase of cAMP level after 30 mins relative to isoproterenol. The format is functional, cell-based. The method, boiled down: (§1)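 Stably transfected CHO cells expressing human β1, β2 or β3 or marmoset β3 receptor were grown in Ham's F-12 with 10% FBS and geneticin, seeded at 2×10⁴ cells/well and grown about 20 h. Cells spent 15 min serum-free, then 30 min with compound in medium containing HEPES and isobutylmethylxanthine. Lysate cAMP was measured by kit. […] EC50 is the half-maximal concentration for each compound.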

The target of series [2] is T1, Beta-2 adrenergic receptor (Homo sapiens, UniProt P07550). Put plainly: Agonist activity at human beta2-adrenergic receptor expressed in CHO cells assessed as increase of cAMP level after 30 mins. The class given is functional, cell-based. The method, boiled down:
as §1
Target sequence in this assay (P07550 whole entry): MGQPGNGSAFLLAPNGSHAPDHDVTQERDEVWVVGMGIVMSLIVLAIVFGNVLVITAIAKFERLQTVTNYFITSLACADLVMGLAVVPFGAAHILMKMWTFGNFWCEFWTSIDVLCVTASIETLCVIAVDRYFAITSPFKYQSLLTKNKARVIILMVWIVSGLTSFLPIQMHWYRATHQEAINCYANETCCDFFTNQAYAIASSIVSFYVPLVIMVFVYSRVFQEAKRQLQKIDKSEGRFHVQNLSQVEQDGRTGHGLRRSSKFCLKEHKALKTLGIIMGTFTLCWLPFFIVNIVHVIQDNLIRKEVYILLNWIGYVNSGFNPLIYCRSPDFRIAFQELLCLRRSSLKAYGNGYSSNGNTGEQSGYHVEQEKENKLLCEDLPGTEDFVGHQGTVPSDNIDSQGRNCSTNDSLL

For series [3], the target named is T1, Beta-2 adrenergic receptor. Put plainly: Intrinsic activity at human beta2-adrenergic receptor expressed in CHO cells assessed as increase of cAMP level after 30 mins relative to isoproterenol. The class given is functional, cell-based. The gist of the method:
as §1
Target sequence in this assay (P07550 whole entry, looked up): as the sequence (P07550 whole entry) above

Series [4] is filed under the species Homo sapiens. Put plainly: Selectivity ratio of EC50 for human beta1-adrenergic receptor to EC50 for human beta3-adrenergic receptor.
Series [5] addresses T2, Alpha-1A adrenergic receptor (Homo sapiens, UniProt P35348).
T2 sequence (P35348 whole entry): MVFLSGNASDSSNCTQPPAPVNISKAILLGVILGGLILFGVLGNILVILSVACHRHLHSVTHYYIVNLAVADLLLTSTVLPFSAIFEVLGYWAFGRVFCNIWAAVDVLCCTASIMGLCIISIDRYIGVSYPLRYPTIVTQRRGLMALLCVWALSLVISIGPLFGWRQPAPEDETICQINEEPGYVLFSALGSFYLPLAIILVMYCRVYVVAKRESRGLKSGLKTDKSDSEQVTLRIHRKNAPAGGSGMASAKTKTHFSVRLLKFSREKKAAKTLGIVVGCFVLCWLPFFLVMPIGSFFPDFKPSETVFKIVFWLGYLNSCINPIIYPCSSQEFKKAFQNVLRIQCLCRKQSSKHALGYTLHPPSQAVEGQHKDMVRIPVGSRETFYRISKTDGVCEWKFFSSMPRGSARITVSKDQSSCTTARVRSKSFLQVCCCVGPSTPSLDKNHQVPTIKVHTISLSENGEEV
Put plainly: Agonist activity at human alpha1A-adrenergic receptor expressed in HEK293 cells assessed as calcium flux by fluorescence assay. The format is functional, cell-based.

Series [6] addresses T3, Alpha-1B adrenergic receptor (Homo sapiens, UniProt P35368).
T3 sequence (P35368 whole entry): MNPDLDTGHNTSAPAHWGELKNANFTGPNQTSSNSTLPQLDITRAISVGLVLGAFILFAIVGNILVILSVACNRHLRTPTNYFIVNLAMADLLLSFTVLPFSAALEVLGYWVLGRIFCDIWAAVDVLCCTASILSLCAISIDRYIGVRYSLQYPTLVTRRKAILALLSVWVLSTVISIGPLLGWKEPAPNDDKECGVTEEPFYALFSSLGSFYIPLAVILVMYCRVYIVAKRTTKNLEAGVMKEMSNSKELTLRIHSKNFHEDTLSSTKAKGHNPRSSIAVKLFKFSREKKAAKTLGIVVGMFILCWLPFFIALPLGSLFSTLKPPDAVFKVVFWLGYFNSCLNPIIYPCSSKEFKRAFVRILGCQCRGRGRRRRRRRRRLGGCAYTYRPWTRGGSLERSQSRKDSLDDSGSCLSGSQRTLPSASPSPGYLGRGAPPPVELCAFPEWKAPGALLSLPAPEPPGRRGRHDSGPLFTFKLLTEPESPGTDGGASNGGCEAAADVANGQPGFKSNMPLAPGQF
Put plainly: Agonist activity at human alpha1B-adrenergic receptor.

Series [7] has as its target T4, Alpha-2C adrenergic receptor (Homo sapiens, UniProt P18825).
T4 sequence (P18825 whole entry): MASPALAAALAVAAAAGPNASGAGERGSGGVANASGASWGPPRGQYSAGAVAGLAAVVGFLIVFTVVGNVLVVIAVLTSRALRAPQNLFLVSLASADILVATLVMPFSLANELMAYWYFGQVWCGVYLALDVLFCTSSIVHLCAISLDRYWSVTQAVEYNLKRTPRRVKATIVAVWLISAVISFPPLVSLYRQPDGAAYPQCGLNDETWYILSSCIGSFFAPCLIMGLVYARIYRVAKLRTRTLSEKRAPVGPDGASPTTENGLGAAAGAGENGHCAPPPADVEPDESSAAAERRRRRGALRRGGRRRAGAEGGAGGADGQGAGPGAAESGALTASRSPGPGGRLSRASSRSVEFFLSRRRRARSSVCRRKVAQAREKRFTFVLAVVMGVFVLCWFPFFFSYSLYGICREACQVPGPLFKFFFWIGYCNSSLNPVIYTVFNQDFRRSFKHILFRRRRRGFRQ
Put plainly: Agonist activity at human alpha2C-adrenergic receptor.

Series [8] concerns Rattus norvegicus. Put plainly: Cardiotoxicity in anesthetized Sprague-Dawley rat assessed as decrease in heart rate at 3 mg/kg, iv measured for 30 mins relative to control. The format is toxicity, organism-based. Further details: scale not given: the % may be the effect or the level left. To be noted: in vivo, 0.5 h. The method, boiled down:
(§2)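 Male Sprague-Dawley rats (200-300 g) were anesthetized with sodium pentobarbital (50 mg/kg i.p. plus 25 mg/kg s.c.). The compound was injected via the cannulated left femoral vein once BP and HR were stable, and HR and MBP were recorded for 30 min. Results are the maximum % increase or decrease from baseline, as mean ± SEM. Where given, silodosin (0.01 mg/kg iv) preceded the compound.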

In series [9] the test system is Rattus norvegicus. Put plainly: Cardiotoxicity in anesthetized Sprague-Dawley rat assessed as increase in mean blood pressure at 3 mg/kg, iv measured for 30 mins relative to control. The conditions noted are these: in vivo, 0.5 h. The format is toxicity, organism-based. The method, boiled down: as §2

A value given as a limit tells only on which side of the number the result lay.

Beta-1 adrenergic receptor, sequence (P08588 whole entry, looked up): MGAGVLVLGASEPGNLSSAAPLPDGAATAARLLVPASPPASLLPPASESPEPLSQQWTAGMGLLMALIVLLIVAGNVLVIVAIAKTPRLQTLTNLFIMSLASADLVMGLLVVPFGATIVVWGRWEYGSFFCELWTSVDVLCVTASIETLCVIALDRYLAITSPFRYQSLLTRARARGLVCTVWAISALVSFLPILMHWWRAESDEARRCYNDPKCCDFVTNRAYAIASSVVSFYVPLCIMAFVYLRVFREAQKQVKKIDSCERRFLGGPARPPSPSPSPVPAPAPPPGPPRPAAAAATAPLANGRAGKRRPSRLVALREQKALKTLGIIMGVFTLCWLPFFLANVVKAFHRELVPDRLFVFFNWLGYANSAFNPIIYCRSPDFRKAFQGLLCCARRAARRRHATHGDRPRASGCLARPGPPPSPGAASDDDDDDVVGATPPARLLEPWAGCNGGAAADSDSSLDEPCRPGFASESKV

On to `Cc1n[nH]c2cc(OCCNC[C@H](O)c3cccc(NS(C)(=O)=O)c3)ccc12`, for which the Intrinsic activity in [1] was determined as 6%; in [3] it was 4%. Moreover, the EC50 was over 10 µM in [2], 0.219 µM in series [5], over 10 µM in series [6] and over 10 µM in series [7]. Further, in series [4], the Ratio EC50 was over 476. The Activity in [8] came out at 8.8%; in [9], 24.2%.

These data come from ChEMBL document CHEMBL3600378 (J Med Chem, 2015).
